Screens deposited in PubChem BioAssay by several laboratories.
This is a sample that favours compounds with a hit; in the whole collection about 4.3% have one here.
SDO1 yeast rescue: sdo1-depleted yeast growth rescue | AID 817 | z-score at 10 µM | S. cerevisiae sdo1-depleted JHY4D growth rescue, OD600 30 h; active compounds read high; pdr5 snq2 efflux-pump mutant strain | hit rate 0.21% among 140,000;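 active means z-score above 3 at both the 24 hr and the 30 hr optical density reads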;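 further: z-score against mean and SD of all compound wells on the same plate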
FLuc stim CS: affects firefly luciferase, flagging false hits in luciferase stimulation screens; activation factor at 10 µM; P08659; ATPlite luciferase biochemical, luminescence, 10 min; 0 = ATP-free wells, 1 = DMSO control; 200,000 tested, under 10 active; AID 1027;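 active means luciferase activation factor, scaled between plate controls, of at least 2 with compound at 10 µM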
Target sequence (P08659 whole entry, looked up): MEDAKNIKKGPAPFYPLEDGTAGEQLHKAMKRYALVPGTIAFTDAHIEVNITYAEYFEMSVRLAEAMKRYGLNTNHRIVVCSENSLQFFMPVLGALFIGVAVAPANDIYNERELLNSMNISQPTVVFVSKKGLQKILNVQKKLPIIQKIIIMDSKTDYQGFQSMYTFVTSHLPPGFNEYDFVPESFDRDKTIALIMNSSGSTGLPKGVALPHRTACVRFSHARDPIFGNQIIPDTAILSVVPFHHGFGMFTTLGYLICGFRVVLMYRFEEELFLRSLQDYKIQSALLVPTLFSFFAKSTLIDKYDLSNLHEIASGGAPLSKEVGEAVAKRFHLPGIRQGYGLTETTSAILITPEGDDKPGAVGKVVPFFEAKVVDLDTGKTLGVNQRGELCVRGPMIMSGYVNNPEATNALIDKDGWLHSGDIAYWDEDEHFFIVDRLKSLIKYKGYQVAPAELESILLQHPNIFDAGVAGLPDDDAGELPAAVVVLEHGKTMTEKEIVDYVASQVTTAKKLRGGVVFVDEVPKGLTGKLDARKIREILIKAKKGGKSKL
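Assay system: Luciferase/luciferin detection reagent, cell-free biochemical luciferase assay / Also added: ATP substrate / Schedule: 10 min at ambient temperature / Measured by: luminescence measurement of luciferase light output / Benchmarks: low control with PBS replacing ATP, high control enzyme plus ATP without compound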
APP 5'UTR act: activates APP 5'UTR luciferase reporter; hit rate 1% among 190,000; SH-SY5Y APP 5'UTR luciferase reporter, luminescence; zero percent = DMSO vehicle wells; activation, % at 2 µM;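 active means activation above a set limit, based on mean plus 3 SD of controls, cut at about 140% in these data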
STAT1 act: increases IFN-gamma driven STAT1 reporter signal; NIH 3T3 STAT1-luciferase reporter, luminescence; 100% = IFN-gamma alone, no compound; activation (% of control), % at 5.5 µM; hit rate 2.6% among 200,000;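 active means activation above the screen-wide mean activation plus 3 SD, cut at about 130% in these data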;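 further: raw ratio to IFN-gamma control signal so 100% means no change and 0% no light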
NF-kB neuron act: NF-kB expression increase, human neuronal cells | NF-kB reporter expression; active compounds read high | fold change at 12.5 µM | hit rate 1.6% among 190,000; in the data active means fold change above about 3.3
FLuc inhib CS: inhibits firefly luciferase, flagging false hits in luciferase inhibition screens; ATPLite firefly luciferase biochemical luminescence, 10 min; hit rate 1.5% among 200,000; inhibition, % at 10 µM;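 active means inhibition above about 50% when tested at 10 µM, limit read from the data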
The depositor's hits bear a star; . = no result shown.

SMILES	SDO1 yeast rescue	FLuc stim CS	APP 5'UTR act	STAT1 act	NF-kB neuron act	FLuc inhib CS
Nc1[nH]nc2nc(N3CCCC3)nc(-c3ccccc3)c12	-0.9	1	0.2	103.0	0.74	-3.2
Cc1ccc(-n2ncc3c(NNC(=O)c4cccs4)ncnc32)cc1	.	1	22.5	97.5	1.18	-3.2
Cc1ccc(-n2nnc(-c3nccn3C)n2)cc1	.	0.1	96.6	72.5	4.25*	88.1*
CCCCNCC1C(Oc2ccc(Cl)cc2)C(=O)N1c1ccccc1C (configuration not stated)	.	1	-25.3	99.4	0.87	-3.5
CC(=O)c1ccc(NC(=O)Nc2cccc(Cl)c2)cc1	-0.46	1	120.6	119.9	3.63*	1.5
Cc1ccc(Nc2ncccc2C(N)=O)cc1[N+](=O)[O-]	0.85	1	75.4	141.3*	1.16	-4.0
CC(=O)N(/N=C1\Sc2ccccc2C1=O)c1ccccc1C	0.19	1	130.8	124.2	5.03*	4.3
COC(=O)c1ccc(-c2nc(-c3cccs3)no2)cc1	-2.15	0.3	136.0*	52.7	1.01	71.9*
Cc1sc(NC(=O)C2CCCCC2C(=O)O)c(C(N)=O)c1-c1ccccc1 (configuration not stated)	0.22	0.5	36.4	127.1	1.14	54.8*
O=C(N/N=C/c1ccccc1)c1[nH]ncc1Br	.	0.3	19.1	130.2*	2.55	70.2*
CN1C(=O)/C(=C2\SC(N3CCCCCC3)=NC2=O)c2ccccc21	-0.98	0.2	16.3	121.8	0.92	79.1*
COC(=O)c1ccc(C(=O)OC)c(NC2=NS(=O)(=O)c3ccccc32)c1	-0.23	1	-10.6	105.2	1.11	-2.8
c1ccc2ncc(-n3cnnn3)cc2c1	0.81	1	-14.2	105.7	0.75	-2.9
COC(=O)/C=c1/sc2nc3ccccc3n2c1=O	-1.07	1	13.0	97.3	1.14	-2.1
C=CCSC1=C(C#N)C(c2cccc(OC)c2)CC(=O)N1 (configuration not stated)	1.18	1	6.8	97.3	1.27	-1.7
Cc1ccc(CNc2ccc(S(=O)(=O)N3CCOCC3)cc2[N+](=O)[O-])cc1	-0.94	1.1	-1.7	103.0	0.75	-7.9
c1ccc(NCC2OCc3ccccc3CO2)cc1	0.1	0.9	58.0	136.0*	2.31	5.5
CCOC(=O)c1c(C)[nH]c(C=Nc2ccccc2)c1O	-1.07	1	7.1	105.2	1.11	-4.3
COc1ccccc1CC(=O)N(CCC#N)CCC#N	0.78	1.1	14.1	106.4	1.22	-8.7
COC(=O)Cc1ccc(NC(=S)N2CCCCC2C)cc1 (configuration not stated)	.	0.2	4.9	94.0	1.26	82.9*
CCOC(=O)N1CCC(N2C(=O)c3ccccc3C2Nc2ccc(S(=O)(=O)N3CCCCC3)cc2)CC1 (configuration not stated)	.	1.1	1.2	100.8	0.7	-10.0
Cc1ccc(S(=O)(=O)c2c(C)nn(C(C)(C)C)c2OC(=O)c2ccco2)cc1	-0.85	1	-8.4	137.8*	1.11	2.8
Cc1c(Cl)cccc1N(Cc1ccc(C(=O)O)cc1)S(=O)(=O)c1ccccc1	.	1	9.9	89.0	1.33	-0.5
CCCc1nc2ccccc2n2cc3c(=O)n(C)c(=O)n(C)c3c12	.	.	10.2	93.9	.	.
CC1CC1C(=O)Nc1nc(-c2ccccn2)cs1 (configuration not stated)	-0.33	1	8.4	101.1	1.17	2.5
SMILES	SDO1 yeast rescue	FLuc stim CS	APP 5'UTR act	STAT1 act	NF-kB neuron act	FLuc inhib CS
COc1ccccc1C(=O)Nc1ccccn1	0.59	0.5	50.9	132.5*	2.71	46.1
Cc1ccc(-c2nc3n(n2)Cc2ccccc2-3)cc1	-0.34	0.1	197.3*	77.8	4.17*	92.3*
Cc1ccc(C(=O)NC(=S)Nc2cc(-c3nc4ccccc4s3)ccc2C)cc1	1.37	1	120.3	115.2	4.04*	4.2
COc1ccc(-c2ccc3c(n2)sc2c(=O)[nH]c(=O)[nH]c23)cc1OC	.	1	-12.8	98.9	1.13	0.5
c1ccc(-n2ncc3c(NCCCN4CCOCC4)ncnc32)cc1	0.38	0.8	51.3	122.2	1.97	16.9
CCn1c(SCc2ccccc2)nnc1-c1cccnc1	.	1	-8.1	110.6	0.93	-1.5
COCC(C)N=C1NN=C(c2cc(C)n(Cc3ccccc3Cl)c2C)CS1 (configuration not stated)	.	0.5	100.6	71.9	1.16	54.1*
CC(C)COC(=O)c1ccc(NC(=O)C2C3CCC(C3)C2C(=O)O)cc1 (configuration not stated)	0.01	1	64.7	143.0*	0.93	0.5
CC(=O)Nc1ccc(S(=O)(=O)N2CCN(c3nc(NC4CCCC4)c4ccccc4n3)CC2)cc1	0.17	1.1	-10.5	105.3	0.99	-8.9
Fc1ccc(-n2nnc(-c3cccnc3Cl)n2)cc1	.	0.3	148.9*	143.5*	5.8*	65.6*
O=C(/C=C\Nc1ccc2c(c1)OCO2)c1ccc2c(c1)OCO2	.	0.1	197.2*	51.2	8.02*	89.3*
Cc1ccc(C(=O)ONc2ccc(N=O)cc2)cc1	-0.94	0	2.8	99.1	1.02	96.8*
CCOC(=O)C1=C(C)N(CC(C)C)C(=O)C1	.	1.1	-1.2	108.8	1.21	-9.5
O=C(Cc1cn2ccsc2n1)NCc1ccccc1	0.07	1	10.5	93.4	1.33	-1.6
CCc1cc(C(=O)NNC(=S)NCc2ccccc2)cs1	-0.02	1	9.4	102.8	1.06	-4.6
CC(C)(C)n1ncc2c(=O)n(CC(=O)NCc3ccccc3Cl)cnc21	-0.74	0.9	192.6*	145.3*	3.24	12.6
Cc1cc(C)c2c(NC(=S)NC(=O)c3ccccc3)n[nH]c2n1	.	0.8	2.2	105.8	1.01	16.6
COc1ccc(CSc2nnc3[nH]c(=O)cc(N)n23)cc1	.	0.9	3.3	99.1	0.88	7.0
CCCc1cc(C(=O)Nc2ccc(F)cc2F)no1	-0.37	0.9	33.6	130.0*	1.86	10.5
Cc1cc(Cl)ccc1Oc1nc(-c2ccc(F)cc2)ccc1C#N	-0.71	1	-0.6	93.2	1.41	-3.0
Cc1cccc(N2C(=O)CC(c3ccc(F)cc3)C3=C2COC3=O)c1 (configuration not stated)	.	1	6.6	92.0	1.05	-2.1
CCOc1ccc(NC(=O)c2nccnc2CO)cc1	-0.12	0.4	61.4	143.9*	3.2	63.4*
C/C(=N\OC(=O)c1cccc(C(F)(F)F)c1)c1sc(-c2ccccc2)nc1C	-0.13	1	10.8	96.2	3.98*	-3.0
Cc1ncc(CO)c(/C=N/N=C/c2ccccc2O)c1O	0.35	0.9	64.2	109.5	3.57*	7.5
CCCOc1ccc(-c2cn3ccccc3n2)cc1[N+](=O)[O-]	-1.5	0.2	142.2*	120.1	4.13*	77.5*
C/C(=N/NC(=O)c1ccoc1C)C12CC3CC(CC(C3)C1)C2	1.66	1	158.3*	121.8	1.97	-0.3
c1ccc(-c2noc(C3CCCCC3)n2)nc1	-0.08	0.6	101.3	130.8*	2.67	35.2
CN(C)c1ccc(C=Nc2ccc(N(C)C)cc2)cc1	0.8	0.6	175.3*	144.2*	0.93	35.6
